Molecular target: Sodium-dependent serotonin transporter (Rattus norvegicus) (UniProt P31652)
Experiment: In vivo effective dose required to inhibit p-chloroamphetamine induced excitation in rats upon subcutaneous administration
Type: functional, organism-based
How it was run: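 Overnight-starved male Wistar rats (200–250 g) given test compound or solvent sc 1 h before p-chloroamphetamine (5 mg/10 mL/kg, sc). Excitation scored over a 15-min interval starting 45 min after pCA. A score <2 was the all-or-nothing criterion for inhibition (1.0% false positives, n>200). ED50 in mg/kg.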

Sodium-dependent serotonin transporter (Rattus norvegicus), sequence (P31652 whole entry): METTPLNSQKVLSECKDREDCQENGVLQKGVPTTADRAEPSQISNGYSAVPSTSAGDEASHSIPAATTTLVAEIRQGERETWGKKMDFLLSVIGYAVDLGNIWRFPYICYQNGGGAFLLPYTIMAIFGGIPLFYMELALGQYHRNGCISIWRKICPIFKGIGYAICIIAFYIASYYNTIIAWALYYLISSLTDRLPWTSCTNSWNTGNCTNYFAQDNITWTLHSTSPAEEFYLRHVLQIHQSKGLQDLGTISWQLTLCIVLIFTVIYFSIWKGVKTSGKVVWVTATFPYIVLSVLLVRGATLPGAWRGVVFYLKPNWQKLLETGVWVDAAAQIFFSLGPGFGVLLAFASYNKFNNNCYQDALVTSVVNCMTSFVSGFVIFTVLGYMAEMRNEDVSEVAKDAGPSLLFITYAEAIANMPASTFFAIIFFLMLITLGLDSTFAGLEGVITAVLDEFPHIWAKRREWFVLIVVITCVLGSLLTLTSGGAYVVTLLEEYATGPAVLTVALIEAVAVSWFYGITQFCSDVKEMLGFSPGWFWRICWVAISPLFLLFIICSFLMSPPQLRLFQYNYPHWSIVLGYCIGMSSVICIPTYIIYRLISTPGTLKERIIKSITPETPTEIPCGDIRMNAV

Row | SMILES | ED50
1 | COc1cc2c(cc1OC)C1=NOC(CN3CCN(C/C=C(\C)c4ccccc4)CC3)C1CO2 (centres undefined) | 0.2 mg/kg
2 | COc1ccc2c(c1)C1=NOC(CN3CCN(C/C=C/c4ccccc4)CC3)C1CO2 (centres undefined) | 5 mg/kg
3 | COc1cc2c(cc1OC)C1=NO[C@@H](CN3CCN(C/C=C/c4ccccc4)CC3)[C@@H]1CO2 (stereo in doubt; (-)5) | 2.5 mg/kg
4 | COc1cccc2c1CCC[C@H]2CN(C)CCc1ccc2ccoc2c1 | 10 mg/kg
5 | COc1cc2c(cc1OC)C1=NO[C@@H](CN3CCN(C/C=C\c4ccccc4)CC3)[C@@H]1CO2 | 10 mg/kg
6 | COc1cc2c(cc1OC)C1=NOC(CN3CCN(Cc4ccccc4)CC3)C1CO2 (centres undefined) | 8 mg/kg
7 | COc1cc2c(cc1OC)C1=NO[C@@H](CN3CCN(C/C=C(\C)c4ccccc4)CC3)[C@@H]1CO2 (stereo in doubt; (-)15g) | > 10 mg/kg
8 | COc1cc2c(cc1OC)C1=NO[C@@H](CN3CCN(Cc4ccc5ccccc5c4)CC3)[C@@H]1CO2 (stereo in doubt; (-)15h) | 1.5 mg/kg
9 | COc1cc2c(cc1OC)C1=NOC(CN3CCN(Cc4ccc5ncccc5c4)CC3)C1CO2 (centres undefined) | 0.63 mg/kg
10 | COc1cc2c(cc1OC)C1=NO[C@@H](CN3CCN(C/C=C(\C)c4ccccc4)CC3)[C@@H]1CO2 (stereo in doubt; (+)15g) | 0.5 mg/kg
11 | COc1cc2c(cc1OC)C1=NOC(CN3CCN(Cc4cc5ccccc5s4)CC3)C1CO2 (centres undefined) | 2.5 mg/kg
12 | COc1cc2c(cc1OC)C1=NOC(CN3CCN(CCc4ccccc4)CC3)C1CO2 (centres undefined) | 10 mg/kg
13 | Fc1ccc2c(c1)CC(CC1CN=CN1)C2 (centres undefined) | 2 mg/kg
14 | COc1cc2c(cc1OC)C1=NOC(CN3CCN(Cc4cccc5ccccc45)CC3)C1CO2 (centres undefined) | 3.2 mg/kg
15 | COc1ccc2c(c1)OCC1C2=NOC1CN1CCN(C/C=C/c2ccccc2)CC1 (centres undefined) | 1.4 mg/kg
16 | C(=C\c1ccccc1)/CN1CCN(CC2ON=C3c4ccccc4OCC32)CC1 (centres undefined) | 5 mg/kg
17 | COc1cc2c(cc1OC)C1=NOC(CN3CCN(C/C=C/c4ccccc4)CC3)C1CO2 (centres undefined) | 0.76 mg/kg
18 | COc1cc2c(cc1OC)C1=NO[C@@H](CN3CCN(Cc4ccc5ccccc5c4)CC3)[C@@H]1CO2 (stereo in doubt; (+)15h) | 0.08 mg/kg

Molecular target: Adrenergic receptor alpha-2 (Rattus norvegicus) (UniProt P22086+P19328+P22909)
Experiment: In vivo effective dose required to inhibit xylazine-induced loss of righting in rats upon subcutaneous administration
Type: functional, organism-based

Row | SMILES | ED50
19 | COc1cc2c(cc1OC)C1=NOC(CN3CCN(C/C=C(\C)c4ccccc4)CC3)C1CO2 (centres undefined) | 2.5 mg/kg
20 | COc1ccc2c(c1)C1=NOC(CN3CCN(C/C=C/c4ccccc4)CC3)C1CO2 (centres undefined) | 2.5 mg/kg
21 | COc1cc2c(cc1OC)C1=NO[C@@H](CN3CCN(C/C=C/c4ccccc4)CC3)[C@@H]1CO2 (stereo in doubt; (-)5) | 5 mg/kg
22 | COc1cccc2c1CCC[C@H]2CN(C)CCc1ccc2ccoc2c1 | > 10 mg/kg
23 | COc1cc2c(cc1OC)C1=NOC(CN3CCN(Cc4ccccc4)CC3)C1CO2 (centres undefined) | > 10 mg/kg
24 | COc1cc2c(cc1OC)C1=NO[C@@H](CN3CCN(C/C=C(\C)c4ccccc4)CC3)[C@@H]1CO2 (stereo in doubt; (-)15g) | > 10 mg/kg
25 | COc1cc2c(cc1OC)C1=NO[C@@H](CN3CCN(Cc4ccc5ccccc5c4)CC3)[C@@H]1CO2 (stereo in doubt; (-)15h) | 10 mg/kg
26 | COc1cc2c(cc1OC)C1=NOC(CN3CCN(Cc4ccc5ncccc5c4)CC3)C1CO2 (centres undefined) | 5 mg/kg
27 | COc1cc2c(cc1OC)C1=NO[C@@H](CN3CCN(C/C=C(\C)c4ccccc4)CC3)[C@@H]1CO2 (stereo in doubt; (+)15g) | 0.32 mg/kg
28 | COc1cc2c(cc1OC)C1=NOC(CN3CCN(Cc4cc5ccccc5s4)CC3)C1CO2 (centres undefined) | > 10 mg/kg
29 | COc1cc2c(cc1OC)C1=NOC(CN3CCN(CCc4ccccc4)CC3)C1CO2 (centres undefined) | > 10 mg/kg
30 | Fc1ccc2c(c1)CC(CC1CN=CN1)C2 (centres undefined) | 2.7 mg/kg
31 | COc1cc2c(cc1OC)C1=NOC(CN3CCN(Cc4cccc5ccccc45)CC3)C1CO2 (centres undefined) | > 10 mg/kg
32 | COc1ccc2c(c1)OCC1C2=NOC1CN1CCN(C/C=C/c2ccccc2)CC1 (centres undefined) | 2 mg/kg
33 | C(=C\c1ccccc1)/CN1CCN(CC2ON=C3c4ccccc4OCC32)CC1 (centres undefined) | 2 mg/kg
34 | COc1cc2c(cc1OC)C1=NOC(CN3CCN(C/C=C/c4ccccc4)CC3)C1CO2 (centres undefined) | 2.5 mg/kg
35 | COc1cc2c(cc1OC)C1=NO[C@@H](CN3CCN(Cc4ccc5ccccc5c4)CC3)[C@@H]1CO2 (stereo in doubt; (+)15h) | 6.1 mg/kg

Molecular target: T1, Alpha-2A adrenergic receptor (Homo sapiens, UniProt P08913)
T1 sequence (P08913 whole entry): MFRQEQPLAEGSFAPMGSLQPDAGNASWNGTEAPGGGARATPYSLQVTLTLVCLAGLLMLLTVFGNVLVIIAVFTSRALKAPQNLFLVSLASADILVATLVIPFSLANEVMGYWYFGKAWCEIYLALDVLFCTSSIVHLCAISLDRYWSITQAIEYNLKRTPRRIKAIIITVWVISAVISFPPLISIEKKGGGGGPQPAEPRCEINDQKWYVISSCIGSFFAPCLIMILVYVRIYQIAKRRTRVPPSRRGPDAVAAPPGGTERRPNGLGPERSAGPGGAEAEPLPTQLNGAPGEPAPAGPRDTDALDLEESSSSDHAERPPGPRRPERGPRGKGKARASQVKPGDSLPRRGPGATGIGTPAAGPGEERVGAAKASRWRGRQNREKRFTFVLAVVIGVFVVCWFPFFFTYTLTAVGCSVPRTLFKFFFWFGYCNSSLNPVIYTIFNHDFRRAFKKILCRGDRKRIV
Experiment: In vitro binding affinity towards human alpha-2A adrenergic receptor using [3H]rauwolscine

Row | SMILES | Ki
36 | COc1ccc2c(c1)C1=NOC(CN3CCN(C/C=C/c4ccccc4)CC3)C1CO2 (centres undefined) | 0.8 nM
37 | COc1cc2c(cc1OC)C1=NOC(CN3CCN(Cc4ccccc4)CC3)C1CO2 (centres undefined) | 186 nM
38 | COc1cc2c(cc1OC)C1=NOC(CN3CCN(Cc4ccc5ncccc5c4)CC3)C1CO2 (centres undefined) | 117 nM
39 | COc1cc2c(cc1OC)C1=NOC(CN3CCN(Cc4cc5ccccc5s4)CC3)C1CO2 (centres undefined) | 98 nM
40 | COc1cc2c(cc1OC)C1=NOC(CN3CCN(CCc4ccccc4)CC3)C1CO2 (centres undefined) | 234 nM
41 | COc1cc2c(cc1OC)C1=NOC(CN3CCN(Cc4cccc5ccccc45)CC3)C1CO2 (centres undefined) | 234 nM

Molecular target: T2, Alpha-2C adrenergic receptor (Homo sapiens, UniProt P18825)
T2 sequence (P18825 whole entry): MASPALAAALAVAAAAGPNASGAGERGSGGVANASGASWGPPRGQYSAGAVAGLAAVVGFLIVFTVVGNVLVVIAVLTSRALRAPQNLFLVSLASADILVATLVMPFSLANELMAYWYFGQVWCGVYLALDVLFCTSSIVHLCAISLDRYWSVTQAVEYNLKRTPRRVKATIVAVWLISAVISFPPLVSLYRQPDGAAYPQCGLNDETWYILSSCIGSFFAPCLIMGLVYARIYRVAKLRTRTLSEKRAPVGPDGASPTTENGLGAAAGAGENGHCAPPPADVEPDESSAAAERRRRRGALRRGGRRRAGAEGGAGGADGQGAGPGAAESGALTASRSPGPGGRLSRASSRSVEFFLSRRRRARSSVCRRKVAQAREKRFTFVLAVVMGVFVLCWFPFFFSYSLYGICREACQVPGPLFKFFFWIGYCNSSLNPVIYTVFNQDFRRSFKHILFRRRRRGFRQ
Experiment: In vitro binding affinity towards human adrenergic alpha-2C adrenergic receptor using [3H]rauwolscine

Row | SMILES | Ki
42 | COc1cc2c(cc1OC)C1=NOC(CN3CCN(C/C=C(\C)c4ccccc4)CC3)C1CO2 (centres undefined) | 0.6 nM
43 | COc1ccc2c(c1)C1=NOC(CN3CCN(C/C=C/c4ccccc4)CC3)C1CO2 (centres undefined) | 2.3 nM
44 | COc1cccc2c1CCC[C@H]2CN(C)CCc1ccc2ccoc2c1 | 2.1 nM
45 | COc1cc2c(cc1OC)C1=NOC(CN3CCN(Cc4ccccc4)CC3)C1CO2 (centres undefined) | 89 nM
46 | COc1cc2c(cc1OC)C1=NOC(CN3CCN(Cc4ccc5ncccc5c4)CC3)C1CO2 (centres undefined) | 36 nM
47 | COc1cc2c(cc1OC)C1=NOC(CN3CCN(Cc4cc5ccccc5s4)CC3)C1CO2 (centres undefined) | 89 nM
48 | COc1cc2c(cc1OC)C1=NOC(CN3CCN(CCc4ccccc4)CC3)C1CO2 (centres undefined) | 89 nM
49 | Fc1ccc2c(c1)CC(CC1CN=CN1)C2 (centres undefined) | 19 nM
50 | COc1cc2c(cc1OC)C1=NOC(CN3CCN(Cc4cccc5ccccc45)CC3)C1CO2 (centres undefined) | 89 nM
51 | COc1ccc2c(c1)OCC1C2=NOC1CN1CCN(C/C=C/c2ccccc2)CC1 (centres undefined) | 1.9 nM
52 | C(=C\c1ccccc1)/CN1CCN(CC2ON=C3c4ccccc4OCC32)CC1 (centres undefined) | 1.7 nM

Molecular target: T3, Alpha-2B adrenergic receptor (Homo sapiens, UniProt P18089)
T3 sequence (P18089 whole entry): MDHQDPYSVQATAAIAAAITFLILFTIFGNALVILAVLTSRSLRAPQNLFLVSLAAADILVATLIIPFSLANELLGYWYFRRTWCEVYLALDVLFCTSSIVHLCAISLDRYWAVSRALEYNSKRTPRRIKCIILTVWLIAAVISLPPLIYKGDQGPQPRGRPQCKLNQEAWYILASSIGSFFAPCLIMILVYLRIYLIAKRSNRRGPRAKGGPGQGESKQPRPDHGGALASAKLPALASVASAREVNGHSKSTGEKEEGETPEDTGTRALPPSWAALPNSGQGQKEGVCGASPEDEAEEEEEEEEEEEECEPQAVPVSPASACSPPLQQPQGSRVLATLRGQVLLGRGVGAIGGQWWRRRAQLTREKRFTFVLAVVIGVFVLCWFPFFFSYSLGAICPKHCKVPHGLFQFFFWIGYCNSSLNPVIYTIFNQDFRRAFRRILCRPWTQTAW
Experiment: In vitro binding affinity towards human alpha-2B adrenergic receptor using [3H]rauwolscine

Row | SMILES | Ki
53 | COc1cc2c(cc1OC)C1=NOC(CN3CCN(C/C=C(\C)c4ccccc4)CC3)C1CO2 (centres undefined) | 31 nM
54 | COc1ccc2c(c1)C1=NOC(CN3CCN(C/C=C/c4ccccc4)CC3)C1CO2 (centres undefined) | 12 nM
55 | COc1cccc2c1CCC[C@H]2CN(C)CCc1ccc2ccoc2c1 | 11 nM
56 | COc1cc2c(cc1OC)C1=NOC(CN3CCN(Cc4ccccc4)CC3)C1CO2 (centres undefined) | 995 nM
57 | COc1cc2c(cc1OC)C1=NOC(CN3CCN(Cc4ccc5ncccc5c4)CC3)C1CO2 (centres undefined) | 721 nM
58 | COc1cc2c(cc1OC)C1=NOC(CN3CCN(Cc4cc5ccccc5s4)CC3)C1CO2 (centres undefined) | > 1000 nM
59 | COc1cc2c(cc1OC)C1=NOC(CN3CCN(CCc4ccccc4)CC3)C1CO2 (centres undefined) | > 1000 nM
60 | Fc1ccc2c(c1)CC(CC1CN=CN1)C2 (centres undefined) | 23 nM
61 | COc1cc2c(cc1OC)C1=NOC(CN3CCN(Cc4cccc5ccccc45)CC3)C1CO2 (centres undefined) | > 1000 nM
62 | COc1ccc2c(c1)OCC1C2=NOC1CN1CCN(C/C=C/c2ccccc2)CC1 (centres undefined) | 16 nM
63 | C(=C\c1ccccc1)/CN1CCN(CC2ON=C3c4ccccc4OCC32)CC1 (centres undefined) | 2 nM
64 | COc1cc2c(cc1OC)C1=NOC(CN3CCN(C/C=C/c4ccccc4)CC3)C1CO2 (centres undefined) | 42 nM

— ChEMBL document CHEMBL1136157, “Synthesis of 3a,4-dihydro-3H-[1]benzopyrano[4,3-c]isoxazoles, displaying combined 5-HT uptake inhibiting and alpha(2)-adrenoceptor antagonistic activities: a novel series of potential antidepressants” (Bioorg Med Chem Lett, 2003)
